The target of series [1] is Acetylcholinesterase (Electrophorus electricus, UniProt O42275). Put plainly: Inhibition of Electrophorus electricus AChE using […] as substrate incubated for 15 mins by Ellman's method. A general note: Ellman's reagent forms a yellow product with free thiols.
For series [2], the target named is Butyrylcholinesterase (BuChE) (Rattus norvegicus, UniProt Q9JKC1). Nature of the series: Inhibition of BuChE in rat serum at 50 uM using S-butylthiocholine iodide as substrate by Ellman's method relative to control. It is filed as cell-free. Particulars: probe S-butylthiocholine iodide. The essentials: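 Rat serum (25%) as BuChE source, S-butylthiocholine iodide 1 mM, DTNB 0.2%, in 0.1 mM phosphate buffer pH 7.4, 37 °C 15 min (modified Ellman); absorbance change at 405 nm. Three independent experiments, each in triplicate.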

Series [3] can be described thus: Antioxidant activity assessed as trolox equivalent of AAPH-induced radical scavenging activity at 5 uM preincubated for 15 mins followed by AAPH addition measured every min for 90 mins by ORAC-FL assay. The class given is functional. The essentials:
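ORAC-FL in 75 mM phosphate buffer, pH 7.4. Sample at 5 µM was preincubated with fluorescein (150 nM final) for 15 min at 37 °C, then AAPH was added (12 mM final). Fluorescence (ex 485/em 535 nm) was read every minute for 90 min. […] Triplicate, at least three independent assays.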

For series [4], the target named is Amyloid-beta precursor protein (Homo sapiens) (UniProt P05067). Put plainly: Inhibition of HFIP-pretreated self-induced amyloid beta (1 to 42) (unknown origin) aggregation at 25 uM measured after 24 hrs by ThT fluorescence assay relative to control. The procedure, abridged: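 Aβ1-42 was pretreated in HFIP for 24 h at room temperature, dried, and dissolved in DMSO to a 200 µM stock. Aβ (25 µM) was incubated with compound (25 µM) at 37 °C for 24 h. ThT was added at 5 µM in glycine-NaOH, pH 8.5. Fluorescence ex 446/em 490 nm, background-subtracted; inhibition = (1−IFi/IFc)×100. Triplicate.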

Series [5] deals with T1, Amine oxidase [flavin-containing] A (Homo sapiens, UniProt P21397).
T1 sequence (P21397 whole entry): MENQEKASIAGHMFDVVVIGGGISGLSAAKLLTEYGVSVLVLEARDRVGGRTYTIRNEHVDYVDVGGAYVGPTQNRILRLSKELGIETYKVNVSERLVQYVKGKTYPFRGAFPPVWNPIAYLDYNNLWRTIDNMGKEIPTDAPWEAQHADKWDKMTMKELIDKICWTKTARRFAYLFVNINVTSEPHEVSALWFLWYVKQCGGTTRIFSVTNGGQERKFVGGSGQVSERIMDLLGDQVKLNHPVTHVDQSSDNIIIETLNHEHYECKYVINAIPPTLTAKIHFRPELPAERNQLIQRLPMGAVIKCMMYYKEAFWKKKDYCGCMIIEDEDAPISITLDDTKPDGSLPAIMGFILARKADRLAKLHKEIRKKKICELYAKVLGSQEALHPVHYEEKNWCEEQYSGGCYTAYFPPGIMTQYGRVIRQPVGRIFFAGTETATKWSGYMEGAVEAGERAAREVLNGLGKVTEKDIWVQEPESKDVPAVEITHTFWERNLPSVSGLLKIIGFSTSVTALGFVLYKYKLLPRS
Put plainly: Inhibition of recombinant human MAO-A expressed in baculovirus infected BTI insect cells at 10 uM using kynuramine as substrate measured after 30 mins by fluorescence based assay relative to control. The note with it: 0.5 h. The procedure, abridged: (§1)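 Recombinant human MAO-A or MAO-B (7.5 µg/mL) in 100 mM potassium phosphate, pH 7.4, with 20.2 mM KCl and DMSO below 4%. Kynuramine was 45 µM for MAO-A and 30 µM for MAO-B. Incubation 30 min at 37 °C, stopped with NaOH and water, then centrifuged. Supernatant fluorescence ex 310/em 400 nm. Triplicate.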

For series [6], the target named is T2, Amine oxidase [flavin-containing] B (Homo sapiens, UniProt P27338).
T2 sequence (P27338 whole entry): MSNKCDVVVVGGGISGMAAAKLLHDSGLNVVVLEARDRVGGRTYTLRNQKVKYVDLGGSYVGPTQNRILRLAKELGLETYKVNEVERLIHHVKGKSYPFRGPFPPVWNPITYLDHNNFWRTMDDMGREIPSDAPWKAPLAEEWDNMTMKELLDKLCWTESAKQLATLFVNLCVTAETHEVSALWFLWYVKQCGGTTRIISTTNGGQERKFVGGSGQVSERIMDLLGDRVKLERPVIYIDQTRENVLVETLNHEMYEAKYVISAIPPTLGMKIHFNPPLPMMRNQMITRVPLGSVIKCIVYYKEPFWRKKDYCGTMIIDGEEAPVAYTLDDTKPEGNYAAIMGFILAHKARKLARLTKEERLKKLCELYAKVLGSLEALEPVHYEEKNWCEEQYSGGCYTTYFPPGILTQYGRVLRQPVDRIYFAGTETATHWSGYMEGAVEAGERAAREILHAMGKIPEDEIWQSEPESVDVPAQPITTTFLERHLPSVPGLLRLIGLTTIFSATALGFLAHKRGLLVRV
Nature of the series: Inhibition of recombinant human MAO-B expressed in baculovirus infected BTI insect cells at 10 uM using kynuramine as substrate measured after 30 mins by fluorescence based assay relative to control. Particulars: 0.5 h. The essentials:
as §1

Series [7] can be described thus: Permeability of the compound at 100 ug/ml measured after 18 hrs by PAMPA assay. It is filed as ADME. Particulars: read-out: permeability. The procedure, abridged: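 PAMPA-BBB. Filter coated with porcine brain lipid in dodecane. Compound (DMSO stock 5 mg/mL) was diluted to 100 µg/mL in PBS/EtOH (70:30) in the donor well, with PBS/EtOH in the acceptor. Left 18 h at 25 °C. Acceptor concentration read at ten wavelengths in four wells. Three independent runs, validated with 11 reference drugs.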

Series [8] deals with Acetylcholinesterase (Electrophorus electricus) (UniProt O42275). Nature of the series: Inhibition of Electrophorus electricus AChE at 50 uM using […] as substrate incubated for 15 mins by Ellman's method relative to control. The procedure, abridged: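 Eel AChE (0.05 U/mL final) with acetylthiocholine iodide 1 mM and DTNB 0.2% in […] pH 8.0, 37 °C 15 min (modified Ellman); absorbance at 412 nm. Three independent experiments, each in triplicate.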

For series [9], the system named is Mus musculus. Put plainly: Antialzheimer activity in scopolamine-induced Kunming mouse model of memory impairment assessed as increase in latency time at 5 mg/kg/day, ig for 7 days followed by training trial at 1 hr post dose on day 6 and subsequent scopolamine challenge at 30 mins post training trial and measured post last dose by step-down passive avoidance test. The class given is functional, organism-based. The procedure, abridged: (§2)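 Kunming mice, 18-22 g, male and female in half, 8 per group. Dosed i.g. once daily for 7 days, vehicle 0.5% CMC-Na. Day-6 training came 1 h after dosing: a 50 V, 5 s foot shock on stepping down from the platform, in a 5 min trial. Scopolamine 2.0 mg/kg i.p. followed 30 min later; control mice got none. Step-down latency and number of shocks were counted over 5 min in the test trial 24 h after training. Mean ± SEM.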

The subject of series [10] is Mus musculus. Put plainly: Antialzheimer activity in scopolamine-induced Kunming mouse model of memory impairment assessed as decrease in number of electric shock at 5 mg/kg/day, ig for 7 days followed by training trial at 1 hr post dose on day 6 and subsequent scopolamine challenge at 30 mins post training trial and measured post last dose by step-down passive avoidance test. The class given is functional, organism-based. The essentials:
as §2

Consider eight molecules from ChEMBL document CHEMBL4616631, “Design, synthesis and evaluation of phthalide alkyl tertiary amine derivatives as promising acetylcholinesterase inhibitors with high potency and selectivity against Alzheimer's disease” (Bioorg Med Chem, 2020).

For orientation: IC50 means the midpoint of a concentration-inhibition curve. A high value points to lower potency. A word on the inhibition: it is how much of the control response was suppressed.

Each structure is given as a SMILES string. Active and inactive are the calls of the source. No cut-off for these calls is given here. A value given as a limit tells only on which side of the number the result lay.

Chain of Acetylcholinesterase (O42275 whole entry): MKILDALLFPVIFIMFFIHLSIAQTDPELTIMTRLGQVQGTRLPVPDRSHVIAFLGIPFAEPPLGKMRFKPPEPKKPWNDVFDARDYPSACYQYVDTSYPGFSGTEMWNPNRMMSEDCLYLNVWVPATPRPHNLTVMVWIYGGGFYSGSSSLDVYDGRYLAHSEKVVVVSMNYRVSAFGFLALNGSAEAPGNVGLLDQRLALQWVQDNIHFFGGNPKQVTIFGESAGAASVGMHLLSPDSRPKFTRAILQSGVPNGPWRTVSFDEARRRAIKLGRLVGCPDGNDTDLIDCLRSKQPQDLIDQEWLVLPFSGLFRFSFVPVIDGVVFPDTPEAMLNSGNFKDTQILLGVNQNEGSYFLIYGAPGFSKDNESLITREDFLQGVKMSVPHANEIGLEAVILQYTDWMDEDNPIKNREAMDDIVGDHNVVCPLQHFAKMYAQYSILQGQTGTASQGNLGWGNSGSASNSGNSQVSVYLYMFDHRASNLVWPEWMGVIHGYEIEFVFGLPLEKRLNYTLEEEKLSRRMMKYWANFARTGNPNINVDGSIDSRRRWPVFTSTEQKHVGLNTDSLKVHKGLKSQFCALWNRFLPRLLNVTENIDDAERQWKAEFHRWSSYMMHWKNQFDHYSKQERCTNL
Chain of Butyrylcholinesterase (BuChE) (Q9JKC1 whole entry): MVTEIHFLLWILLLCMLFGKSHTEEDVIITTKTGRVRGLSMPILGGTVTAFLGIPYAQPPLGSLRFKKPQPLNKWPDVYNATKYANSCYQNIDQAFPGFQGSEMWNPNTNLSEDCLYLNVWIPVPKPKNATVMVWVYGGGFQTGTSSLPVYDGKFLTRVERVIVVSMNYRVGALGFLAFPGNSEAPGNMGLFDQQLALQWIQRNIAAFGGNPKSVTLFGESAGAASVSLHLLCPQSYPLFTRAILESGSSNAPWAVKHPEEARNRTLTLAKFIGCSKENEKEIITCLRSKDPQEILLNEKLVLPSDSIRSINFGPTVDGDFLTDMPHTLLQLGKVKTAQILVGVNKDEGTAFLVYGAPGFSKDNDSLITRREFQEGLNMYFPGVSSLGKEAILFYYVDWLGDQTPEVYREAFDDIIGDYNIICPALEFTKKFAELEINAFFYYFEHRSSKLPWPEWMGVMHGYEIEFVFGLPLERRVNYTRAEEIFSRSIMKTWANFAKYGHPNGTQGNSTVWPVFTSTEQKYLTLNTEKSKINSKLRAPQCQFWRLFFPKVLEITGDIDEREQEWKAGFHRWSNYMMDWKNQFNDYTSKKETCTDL
Chain of Amyloid-beta precursor protein (Homo sapiens) (P05067 whole entry): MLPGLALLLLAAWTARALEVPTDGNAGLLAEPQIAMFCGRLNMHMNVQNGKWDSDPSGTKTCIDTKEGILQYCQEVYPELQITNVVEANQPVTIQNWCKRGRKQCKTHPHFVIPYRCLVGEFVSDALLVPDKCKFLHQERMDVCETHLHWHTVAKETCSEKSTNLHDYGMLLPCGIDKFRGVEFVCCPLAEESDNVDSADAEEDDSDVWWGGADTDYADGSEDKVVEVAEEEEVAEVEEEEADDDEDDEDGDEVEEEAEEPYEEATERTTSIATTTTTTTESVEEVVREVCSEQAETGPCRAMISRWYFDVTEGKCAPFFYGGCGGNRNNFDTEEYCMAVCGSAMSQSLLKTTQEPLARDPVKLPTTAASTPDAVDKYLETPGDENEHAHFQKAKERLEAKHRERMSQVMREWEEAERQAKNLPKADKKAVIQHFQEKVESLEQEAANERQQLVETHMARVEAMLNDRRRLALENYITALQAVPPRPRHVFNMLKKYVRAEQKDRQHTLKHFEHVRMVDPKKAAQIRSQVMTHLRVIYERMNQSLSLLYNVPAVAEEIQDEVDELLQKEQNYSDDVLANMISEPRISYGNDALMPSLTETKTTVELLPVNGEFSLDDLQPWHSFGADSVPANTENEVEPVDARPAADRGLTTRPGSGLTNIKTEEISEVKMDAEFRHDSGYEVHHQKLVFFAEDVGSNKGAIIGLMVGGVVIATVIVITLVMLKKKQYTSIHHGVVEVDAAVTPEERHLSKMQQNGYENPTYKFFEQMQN
Chain of Acetylcholinesterase (Electrophorus electricus) (O42275 24-633 limits assumed): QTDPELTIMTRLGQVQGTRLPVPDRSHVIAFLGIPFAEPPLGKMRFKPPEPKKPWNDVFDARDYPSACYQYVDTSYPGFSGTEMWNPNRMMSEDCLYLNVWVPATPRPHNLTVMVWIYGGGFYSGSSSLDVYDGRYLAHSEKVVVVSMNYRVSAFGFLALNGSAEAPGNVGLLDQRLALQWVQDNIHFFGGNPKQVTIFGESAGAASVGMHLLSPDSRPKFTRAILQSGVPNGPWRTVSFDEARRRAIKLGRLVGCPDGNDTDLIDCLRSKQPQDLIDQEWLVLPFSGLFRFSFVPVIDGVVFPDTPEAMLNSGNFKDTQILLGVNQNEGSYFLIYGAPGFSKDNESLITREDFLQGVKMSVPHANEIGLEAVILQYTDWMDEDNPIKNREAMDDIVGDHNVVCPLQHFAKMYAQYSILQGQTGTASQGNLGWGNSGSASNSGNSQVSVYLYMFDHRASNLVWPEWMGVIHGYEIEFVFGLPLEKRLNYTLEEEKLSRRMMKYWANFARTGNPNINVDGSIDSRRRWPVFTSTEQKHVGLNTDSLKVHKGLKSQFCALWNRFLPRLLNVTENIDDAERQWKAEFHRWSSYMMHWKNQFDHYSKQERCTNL

In turn, `COc1cc2c(cc1OC)C(CCCCCCN(C)Cc1ccccc1)OC2=O` (centres undefined) showed a half-inhibitory concentration (IC50) in series [1] of 160 nM. Further, in [2], 50 µM produced 13.9% inhibition. Moreover, the Activity in series [3] turned out to be 0.25 µMequiv/µM. Besides, the inhibition in series [4] worked out at 13%. The inhibition at 10 µM was determined as 7.88% in series [5] and 16.3% in series [6]. Besides, in series [7], the Papp at 18 h, 100 ug/ml was 13.6 ×10⁻⁶ cm/s.

As for `CCCCC1OC(=O)c2ccccc21` (racemic) [RAC-3-N-BUTYLPHTHALIDE], the inhibition at 50 µM in series [2] was determined as 2.67%. Further, in series [3], the Activity is 0.21 µMequiv/µM. Moreover, the inhibition in series [4] and in [8] was below 5% throughout.

`COc1cc2c(cc1OC)/C(=C\CCCCCN(C)Cc1ccccc1)OC2=O` had an IC50 in [1] of 4.84 nM. In addition, in series [2], 50 µM produced 17.6% inhibition. The Activity in series [3] amounted to 0.43 µMequiv/µM. Further, the inhibition in series [4] came out at 12.4%. For the same molecule, the values for the inhibition at 10 µM in series [5] and in series [6] were 22.3% and 5.66%, respectively. Further, in series [7], the Papp at 18 h, 100 ug/ml amounted to 10.3 ×10⁻⁶ cm/s.

`COc1cc2c(cc1OC)C(CCCCN(C)Cc1ccccc1)OC2=O` (centres undefined) returned an IC50 in series [1] of 350 nM. Besides, in [2], the inhibition at 50 µM was 11.5%. Besides, the Activity in series [3] worked out at 0.29 µMequiv/µM. Besides, in series [4], the inhibition was found to be 8.9%. Moreover, the inhibition at 10 µM came out at 8% in [5] and 6.4% in series [6].

As to `CCN(CCCCC1OC(=O)c2cc(OC)c(OC)cc21)Cc1ccccc1` (centres undefined), the IC50 in series [1] stood at 580 nM. The molecule also displayed an inhibition at 50 µM in [2] of 23.1%. Moreover, the Activity in [3] was 0.23 µMequiv/µM. Further, the inhibition in series [4] was 15.6%. Moreover, the inhibition at 10 µM in series [5] came out at 7.1%; in [6], 5.51%.

Molecule `COc1ccccc1CN(C)CCCCC1OC(=O)c2cc(OC)c(OC)cc21` (centres undefined) returned a 50% inhibitory concentration (IC50) in series [1] of 490 nM. 50 µM produced 21.7% inhibition in [2]. The Activity in series [3] is 0.27 µMequiv/µM. Moreover, the inhibition in [4] turned out to be 14.4%. The inhibition at 10 µM in series [5] stood at 0.25%; in [6], 5.7%.

The molecule `COc1cc2c(cc1OC)/C(=C/CCCN1CCCCC1)OC2=O` had an IC50 in [1] of 4560 nM. Also, the inhibition at 50 µM in series [2] was 21.9%. Further, the Activity in series [3] was 0.28 µMequiv/µM. Further, the inhibition in [4] stood at 4.9%. The inhibition at 10 µM turned out to be 1.95% in series [5] and 32.3% in series [6].

Turning to `COc1cc2c(cc1OC)C(=O)C(CC1CCN(Cc3ccccc3)CC1)C2` (centres undefined), the result in series [9] and in [10] was inactive.
